We go through one compound from ChEMBL document CHEMBL4811252, “Identification of novel 1,3-diaryl-1,2,4-triazole-capped histone deacetylase 6 inhibitors with potential anti-gastric cancer activity” (Eur J Med Chem, 2021).

Active and inactive are the calls of the source. No cut-off for these calls is given here.

Data set [1] concerns MGC-803. The data set is described as follows: Induction of apoptosis in human MGC803 cells assessed as late apoptotic cells at 4 uM measured after 48 hrs by Annexin-V FITC/PI staining based flow cytometry (reference value: 2.74%). The class given is functional.
Data set [2] relates to MGC-803. The data set is described as follows: Induction of apoptosis in human MGC803 cells assessed as downregulation of Bcl2 expression after 48 hrs by Western blotting analysis. It counts as functional, cell-based. The settings on record: dose 2-8 µM. An outline of the steps: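 MGC803 cells treated for 48 h, then lysed (0.1% SDS, 150 mM NaCl, 25 mM Tris-HCl, 1% deoxycholate, 1% NP-40, 1% PMSF). Protein quantified by BCA and resolved on 8–10% SDS-PAGE onto PVDF. Blocked in 5% milk, primary antibodies overnight at 4 °C, HRP secondary, ECL. GAPDH, total α-tubulin and H3 as references. Mean ± SD of three experiments.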
For orientation: Immunoblotting shows a protein as a band on a membrane.

For data set [3], the target named is T1, Protein deacetylase HDAC6 (Homo sapiens) (UniProt Q9UBN7).
T1 sequence (whole entry): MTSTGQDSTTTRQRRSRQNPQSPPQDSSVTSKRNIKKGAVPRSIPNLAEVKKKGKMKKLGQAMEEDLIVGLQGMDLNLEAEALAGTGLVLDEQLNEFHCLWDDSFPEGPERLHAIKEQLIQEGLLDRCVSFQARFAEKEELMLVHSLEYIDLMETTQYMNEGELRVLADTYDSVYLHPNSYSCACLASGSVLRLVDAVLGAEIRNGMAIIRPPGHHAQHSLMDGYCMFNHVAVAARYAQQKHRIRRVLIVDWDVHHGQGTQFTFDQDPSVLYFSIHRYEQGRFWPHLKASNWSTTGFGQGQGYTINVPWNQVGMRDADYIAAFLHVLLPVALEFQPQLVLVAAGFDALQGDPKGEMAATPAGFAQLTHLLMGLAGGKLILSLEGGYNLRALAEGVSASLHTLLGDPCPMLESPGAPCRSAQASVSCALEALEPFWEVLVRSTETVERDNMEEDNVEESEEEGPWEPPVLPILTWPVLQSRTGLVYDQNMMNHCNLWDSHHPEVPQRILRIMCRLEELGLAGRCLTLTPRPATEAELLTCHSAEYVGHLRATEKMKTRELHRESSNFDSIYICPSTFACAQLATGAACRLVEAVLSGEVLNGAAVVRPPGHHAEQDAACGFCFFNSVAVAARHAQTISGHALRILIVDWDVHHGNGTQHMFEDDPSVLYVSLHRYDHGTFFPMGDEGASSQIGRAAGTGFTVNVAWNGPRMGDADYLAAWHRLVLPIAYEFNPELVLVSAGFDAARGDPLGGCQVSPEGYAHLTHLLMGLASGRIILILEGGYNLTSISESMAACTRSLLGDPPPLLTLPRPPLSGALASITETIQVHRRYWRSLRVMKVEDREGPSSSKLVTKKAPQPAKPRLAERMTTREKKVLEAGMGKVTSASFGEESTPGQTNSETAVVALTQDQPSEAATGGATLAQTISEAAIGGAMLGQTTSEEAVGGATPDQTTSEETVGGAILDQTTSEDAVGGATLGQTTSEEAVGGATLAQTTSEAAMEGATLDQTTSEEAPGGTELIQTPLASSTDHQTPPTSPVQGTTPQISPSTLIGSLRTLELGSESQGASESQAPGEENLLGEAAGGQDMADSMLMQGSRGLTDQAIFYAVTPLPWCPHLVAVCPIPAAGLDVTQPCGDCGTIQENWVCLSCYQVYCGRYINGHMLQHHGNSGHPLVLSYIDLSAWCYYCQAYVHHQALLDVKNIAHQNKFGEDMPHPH
The data set is described as follows: Binding affinity to HDAC6 in human MGC803 cells assessed as increase in thermal stability at 4 uM after 6 hrs by CETSA. The class given is cell-based. Conditions: MGC-803. In outline:
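MGC803 grown 24 h in 6-well plates, then exposed to DMSO or 4 µM compound for 6 h. Cells resuspended in ice-cold PBS and split into 6 tubes. Lysed by repeated freeze-thaw, heated 3 min across a 44 to 54 °C gradient. Soluble HDAC6 in the supernatant read by Western blot.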

Data set [4] concerns MGC-803. The data set is described as follows: Induction of apoptosis in human MGC803 cells assessed as early apoptotic cells at 8 uM measured after 48 hrs by Annexin-V FITC/PI staining based flow cytometry (reference value: 0.19%). The class given is functional. (In flow cytometry, cells or beads pass a laser one at a time.)
Another data set has as its target Histone deacetylase 1 (Homo sapiens, UniProt Q13547). Conditions: dose 100.0 nM, time 40.0 min.
The subject of data set [5] is MGC-803. The data set is described as follows: Inhibition of cell invasion in human MGC803 cells after 72 hrs by transwell assay. The class given is functional, cell-based. Conditions: dose 2-8 µM. An outline of the steps:
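Matrigel-coated transwell: cells in upper chamber with 1% FBS medium, 20% FBS medium below, compound added, 72 h. Cells fixed in 4% paraformaldehyde, DAPI-stained, then imaged and analyzed by high-content analysis. Mean ± SD of three experiments versus DMSO.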

The test system of data set [6] is MGC-803. The data set is described as follows: Induction of apoptosis in human MGC803 cells assessed as late apoptotic cells at 8 uM measured after 48 hrs by Annexin-V FITC/PI staining based flow cytometry (reference value: 2.74%). The class given is functional.
A further data set concerns the target T2, Histone deacetylase 8 (Homo sapiens, UniProt Q9BY41).
T2 sequence (Q9BY41 whole entry): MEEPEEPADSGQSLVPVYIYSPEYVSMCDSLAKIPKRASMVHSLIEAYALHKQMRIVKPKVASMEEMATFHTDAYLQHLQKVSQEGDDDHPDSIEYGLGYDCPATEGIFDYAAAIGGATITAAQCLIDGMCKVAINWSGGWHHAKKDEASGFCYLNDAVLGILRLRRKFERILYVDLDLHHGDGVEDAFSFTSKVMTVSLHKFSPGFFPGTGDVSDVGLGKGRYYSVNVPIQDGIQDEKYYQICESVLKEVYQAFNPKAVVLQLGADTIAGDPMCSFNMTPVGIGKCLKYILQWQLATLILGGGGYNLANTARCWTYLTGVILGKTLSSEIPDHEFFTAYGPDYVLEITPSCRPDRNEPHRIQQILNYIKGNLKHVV
In words: Inhibition of HDAC8 (unknown origin).

The nature of data set [7]: Acute toxicity in C57BL/6 mouse assessed as behavioral abnormalities at 2 g/kg, po administered via gavage measured up to 14 days. Conditions: in vivo, 2000 mg/kg, 336 h, time <=14 day. It counts as organism-based. An outline of the steps:
(§1)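 Mice aged 8-10 weeks, 20 females and 20 males, split into two groups: vehicle control (0.5% CMC-Na) or a single oral gavage dose of 2000 mg/kg. Animals were fed and observed normally for 14 days, recording body weight, mortality and behaviour. Heart, liver, spleen, lung and kidney sections were then fixed, embedded and H&E stained.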

Data set [8] has as its system MGC-803. The data set is described as follows: Induction of apoptosis in human MGC803 cells assessed as necrotic cells at 4 uM measured after 48 hrs by Annexin-V FITC/PI staining based flow cytometry (reference value: 4.74%). The class given is functional.
Data set [9] deals with MGC-803. In words: Antiproliferative activity against human MGC803 cells at 2 to 8 uM after 72 hrs by EdU staining based assay. The class given is functional, cell-based. The settings on record: dose 2-8 µM. An outline of the steps:
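MGC803 cells exposed to 0, 2, 4 or 8 µM for 72 h in 24-well plates, then EdU staining per kit instructions. EdU+ cells were imaged by immunofluorescence and quantified. Mean ± SD of three independent experiments; DMSO control.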

Data set [10] can be described thus: Acute toxicity in C57BL/6 mouse assessed as mortality at 2 g/kg, po administered via gavage measured up to 14 days. It counts as organism-based. Conditions: in vivo, 2000 mg/kg, 336 h, time <=14 day. In outline:
as §1

Chain of Histone deacetylase 1 (Q13547 whole entry): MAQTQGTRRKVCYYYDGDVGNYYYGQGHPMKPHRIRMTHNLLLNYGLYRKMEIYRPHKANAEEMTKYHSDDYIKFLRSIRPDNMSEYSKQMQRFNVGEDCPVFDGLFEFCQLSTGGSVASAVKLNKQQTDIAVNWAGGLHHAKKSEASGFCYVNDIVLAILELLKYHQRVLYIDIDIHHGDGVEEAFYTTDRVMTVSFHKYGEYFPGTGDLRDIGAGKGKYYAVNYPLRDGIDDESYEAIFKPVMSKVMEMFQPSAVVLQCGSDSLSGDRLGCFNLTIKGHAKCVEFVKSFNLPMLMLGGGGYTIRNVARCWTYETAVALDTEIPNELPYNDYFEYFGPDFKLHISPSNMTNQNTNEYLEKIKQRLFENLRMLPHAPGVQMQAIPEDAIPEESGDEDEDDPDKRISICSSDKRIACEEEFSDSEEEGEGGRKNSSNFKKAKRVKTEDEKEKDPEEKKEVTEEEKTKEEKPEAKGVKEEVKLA

In the case of `Cc1ccc(-c2nc(CNc3ccc(C(=O)NO)cc3)n(-c3ccccc3)n2)s1`, the Activity in the data set on MGC-803 [1] is 15.5%; in the data set on MGC-803 [2], “Dose-Dependent Effect”; with MGC-803 [4] it was 8.76%; in the data set with MGC-803 [6], 45.65%; in data set [7], “Non-Toxic”; in the data set with MGC-803 [8], 2.21%. In data set [10], the Activity result is “Non-Toxic”. In addition, the result (in [3]; with MGC-803 [9]) was Active. The inhibition on Histone deacetylase 1 is 30.1%; in the data set on MGC-803 [5], “Dose-Dependent Effect”. The same compound registered an IC50 against Histone deacetylase 8 of 0.349 µM.

One may read the inhibition as the share of the control response that was lost under treatment. What is called IC50 is the point on the concentration scale where inhibition reaches its midpoint. Low readings indicate greater potency in that assay, high ones weaker potency in that assay.
